# Measured values of several laboratories.
# Protocols differ between the studies behind these lines.
Compound,tested on,assay,test system,conditions,quantity,result
COCC1=N[C@@]2(O)[C@H](C(=O)N(C)OC)[C@@H](c3ccccc3)[C@]3(c4ccc(OC)cc4)Oc4cc(OC)cc(OC)c4[C@]23N1,,,PAMPA,"50 µM, 30 min, pH 7.4",Papp,783 ×10⁻⁶ cm/s
C#CCN(C)CCCCCCOCc1ccc(CN(C)c2c3c(nc4ccccc24)CCCC3)cc1,,,"male Sprague-Dawley rat, plasma","intravenous, 1 mg/kg",AUC(0-inf),0.17 µg·h/mL
CC(=O)c1c([O-])cc(C)oc1=O.[Na+],,,"rat, serum","oral, 200 mg/kg",AUC(0-t),3190 µg·h/mL
Cn1cc2c3c1C(=O)C(N)=CC3=[N+](C)CC2,HCT-116,"cell growth or viability, MTT",,72 h,CC50,1000 nM
C[C@]12CC[C@H]3[C@@H](CC=C4CC(O)CC[C@@]43CO)[C@@H]1CCC2O (some centres unmarked),,,"rat, plasma","intravenous, 1 mg/kg",AUC,0.167 µg·h/mL
Cn1c2cccc(=O)c-2nc2ccccc21,,,PAMPA,"40 µM, 5 h, pH 7.4",Papp,8.6 ×10⁻⁶ cm/s
Cn1cc2c3c1C(=O)C(N)=CC3=NCC2,HCT-116,"cell growth or viability, MTT",,72 h,CC50,2000 nM
[2H]C([2H])([18F])[C@]([2H])(N)C(=O)O,U-87 MG,,bone,"110 min, tumour-bearing",tracer uptake,1.73 %ID/g
